Data: ChEMBL document CHEMBL1129602, “Indole derivatives as a new class of steroid 5 alpha-reductase inhibitors” (J Med Chem, 1996)
Several values for one entry are separate records, joined by “and”; a condition that tells them apart may be missing. Identical values can stand only once.

What was measured:
Rattus norvegicus [1] = assay: Percent conversion of testosterone to dihydrotestosterone in prostate of rats at 30 mg/kg of compound given perorally; assay type: functional, Prostate gland; details: route oral
Method in brief: (§1)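 Rats dosed orally at 1–30 mg/kg, with controls at 0 mg/kg. Prostates removed 4 h later and homogenized. Testosterone and DHT in the homogenate measured by radioimmunoassay and expressed as % conversion of T to DHT. Mean ± SEM of four rats. Groups compared with the 0 mg/kg control by Dunnett test.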

[2] = Compound was tested in vitro for inhibitory activity against 5-alpha reductase isozyme homogenated from transfected Namalwa; assay type: functional
Method in brief: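 Homogenate of Namalwa cells transfected to express human type 2 isozyme, 40 μg cellular protein per assay. Buffer 0.1 M Na2HPO4–citrate pH 5.5 with 0.3 μM [14C]testosterone and 2 mM NADPH, across a range of drug concentrations. IC50 given as mean ± SEM of three separate experiments.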

Rattus norvegicus [3] = assay: Percent conversion of testosterone to dihydrotestosterone in prostate of rats at 10 mg/kg of compound given perorally; assay type: functional, Prostate gland; details: route oral; method in brief: as §1
Rattus norvegicus [4] = assay: Percent conversion of testosterone to dihydrotestosterone in prostate of rats at 1 mg/kg of compound given perorally; assay type: functional, Prostate gland; details: route oral; method in brief: as §1
Rattus norvegicus [5] = assay: Percent conversion of testosterone to dihydrotestosterone in prostate of rats at 0 mg/kg of compound given perorally; assay type: functional, Prostate gland; details: route oral; method in brief: as §1
Rattus norvegicus [6] = assay: Percent conversion of testosterone to dihydrotestosterone in prostate of rats at 3 mg/kg of compound given perorally; assay type: functional, Prostate gland; details: route oral; method in brief: as §1
Rattus norvegicus [7] = assay: Concentration of testosterone (T) and DHT in homogenate was determined by radio immunoassay. Values are presented of Four rats, at dose mg/kg, p.o. =10.; assay type: functional; method in brief: as §1
[8] = target: T1, 3-oxo-5-alpha-steroid 4-dehydrogenase 1 (Rattus norvegicus) (UniProt P24008); assay: Inhibitory activity of compound towards 5-alpha reductase from rat =; details: 100 nM
T1 sequence (whole entry): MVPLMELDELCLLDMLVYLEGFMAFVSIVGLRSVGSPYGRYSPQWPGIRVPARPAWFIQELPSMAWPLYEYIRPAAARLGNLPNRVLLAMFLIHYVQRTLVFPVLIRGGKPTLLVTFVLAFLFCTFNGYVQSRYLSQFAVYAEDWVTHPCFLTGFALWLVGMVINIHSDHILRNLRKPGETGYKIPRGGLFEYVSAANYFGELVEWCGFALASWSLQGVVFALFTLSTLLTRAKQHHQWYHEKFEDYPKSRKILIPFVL

[9] = target: T2, 3-oxo-5-alpha-steroid 4-dehydrogenase 2 (Rattus norvegicus, UniProt P31214); assay: Compound was tested in vitro for inhibitory activity against type 2 5-alpha reductase Isozyme homogenated from rat epididymis; assay type: functional
T2 sequence (P31214 whole entry): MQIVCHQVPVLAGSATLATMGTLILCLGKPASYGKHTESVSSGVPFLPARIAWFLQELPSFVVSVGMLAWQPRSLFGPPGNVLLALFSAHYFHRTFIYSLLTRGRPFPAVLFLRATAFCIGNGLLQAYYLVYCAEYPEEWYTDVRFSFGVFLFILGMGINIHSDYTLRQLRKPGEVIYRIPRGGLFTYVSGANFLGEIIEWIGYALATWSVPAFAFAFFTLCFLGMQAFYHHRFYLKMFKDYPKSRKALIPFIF
Method in brief: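 Epididymal particulates from male Wistar rats (200–300 g), pelleted at 100000g for 0.5 h. Compounds added in ethanol. Incubated 37 °C for 10 min, then stopped and extracted with ethyl acetate. Inhibition taken from [14C]DHT conversion versus a blank.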

[10] = target: T3, 3-oxo-5-alpha-steroid 4-dehydrogenase 1 (Rattus norvegicus, UniProt P24008); assay: 5 alpha- reductase inhibitory activity; assay type: functional
T3 sequence (P24008 whole entry): T1 sequence (whole entry)

SMILES	IC50 [2] [nM]	IC50 [8] [nM]	IC50 [9] [nM]	IC50 [10] [nM]	Conversion (Rattus norvegicus [1]) [%]	Conversion (Rattus norvegicus [3]) [%]	Conversion (Rattus norvegicus [4]) [%]	Conversion (Rattus norvegicus [5])	Conversion (Rattus norvegicus [6]) [%]	Conversion (Rattus norvegicus [7]) [%]
CCCC(CCC)n1ccc2cc(/C(=C/C(=O)Nc3ccccc3OCCCC(=O)O)CC)ccc21	341	–	–	–	73	84	–	96%	87	84
CC/C(=C\C(=O)Nc1ccccc1OCCCC(=O)O)c1ccc2c(ccn2C(c2ccc(F)cc2)c2ccc(F)cc2)c1	357	–	–	–	50	70	–	94%	76	–
CC/C(=C\C(=O)Nc1ccccc1OCCCC(=O)O)c1ccc2c(ccn2C(c2ccccc2)c2ccccc2)c1	–	–	–	2.5	–	–	–	–	–	–
C/C(=C\C(=O)Nc1ccccc1OCCCC(=O)O)c1ccc2c(ccn2C(c2ccccc2)c2ccccc2)c1	–	–	–	5.6	–	–	–	–	–	–

More lines, main results first:

IC50 [2] [nM]	IC50 [8] [nM]	IC50 [9] [nM]	IC50 [10] [nM]	SMILES	Conversion (Rattus norvegicus [1]) [%]	Conversion (Rattus norvegicus [3]) [%]	Conversion (Rattus norvegicus [4]) [%]	Conversion (Rattus norvegicus [5])	Conversion (Rattus norvegicus [6]) [%]	Conversion (Rattus norvegicus [7]) [%]
78.7	–	–	–	Cc1c(O[C@@H](C)c2ccc(CC(C)C)cc2)ccc(C(=O)Nc2ccccc2OCCCC(=O)O)c1C (racemic)	54	56	82	91%	88	–
0.58	10	2.1	–	CC(C)(C)NC(=O)[C@H]1CC[C@H]2[C@@H]3CC[C@H]4NC(=O)C=C[C@]4(C)[C@H]3CC[C@]12C [FINASTERIDE]	39	50	64	84%	49	–
215	–	–	–	C/C(=C\C(=O)Nc1ccccc1OCCCC(=O)O)c1ccc2c(ccn2C(c2ccc(F)cc2)c2ccc(F)cc2)c1	62	85	–	98% and 93%	–	–
